Calls of active or inactive are those of the source. The rule behind the calls is not given here.
Key:
[1] = system: L1210; test: Antitumor activity against mouse L1210 cells allografted in CDF-1 mouse assessed as increase in average survival time at 60 to 100 mg/kg, ip qd for 6 consecutive days starting 24 hrs post implantation relative to control; settings: dose mg/kg 60-100; route intraperitoneal
[2] = system: Sarcoma-180; test: Antitumor activity against mouse Sarcoma 180 cells allografted in CD-1 mouse assessed as mouse survival at 40 mg/kg, ip qd for 6 consecutive days starting 24 hrs post implantation measured after 50 days relative to control; assay type: functional; settings: Sarcoma-180, ip, route intraperitoneal
In short: (§1)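 Female CD-1 mice carrying Sarcoma 180 ascites cells from 7-day donor tumors. Given intraperitoneal doses daily for six consecutive days beginning 24 h after implantation; groups of 10 mice, 5 for some. Read-out is the percentage of mice in each group alive more than 50 days.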

[3] = system: Sarcoma-180; test: Antitumor activity against mouse Sarcoma 180 cells allografted in CD-1 mouse assessed as mouse survival at 60 mg/kg, ip qd for 6 consecutive days starting 24 hrs post implantation measured after 50 days relative to control; assay type: functional; settings: Sarcoma-180, ip, route intraperitoneal
In short: as §1

[4] = system: Sarcoma-180; test: Antitumor activity against mouse Sarcoma 180 cells allografted in CD-1 mouse assessed as mouse survival at 80 mg/kg, ip qd for 6 consecutive days starting 24 hrs post implantation measured after 50 days relative to control; assay type: functional; settings: Sarcoma-180, ip, route intraperitoneal
In short: as §1

[5] = system: Sarcoma-180; test: Antitumor activity against mouse Sarcoma 180 cells allografted in CD-1 mouse assessed as increase in average survival time at 40 mg/kg, ip qd for 6 consecutive days starting 24 hrs post implantation measured relative to control; assay type: functional; settings: route intraperitoneal
In short: (§2)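 Sarcoma 180 ascites cells propagated in female CD-1 mice; implanted from donors carrying 7-day tumors. Dosed intraperitoneally once daily for six days starting 24 h post-implant; 10 mice per group, 5 for some groups. %T/C = average survival time (treated/control) × 100; mice surviving more than 50 days counted as 50 days. Body-weight change over the therapy period also recorded.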

[6] = system: Sarcoma-180; test: Antitumor activity against mouse Sarcoma 180 cells allografted in CD-1 mouse assessed as increase in average survival time at 60 mg/kg, ip qd for 6 consecutive days starting 24 hrs post implantation measured relative to control; assay type: functional; settings: route intraperitoneal
In short: as §2

[7] = system: Sarcoma-180; test: Antitumor activity against mouse Sarcoma 180 cells allografted in CD-1 mouse assessed as increase in average survival time at 80 mg/kg, ip qd for 6 consecutive days starting 24 hrs post implantation measured relative to control; assay type: functional; settings: route intraperitoneal
In short: as §2

[8] = system: Mus musculus; test: Toxicity in mouse Sarcoma 180 cells allografted CD-1 mouse assessed as change in body weight at 40 mg/kg, ip qd for 6 consecutive days starting 24 hrs post implantation (reference value: +13.5 %); assay type: organism-based; set-up: dose 40 mg/kg, route intraperitoneal; settings: in vivo
[9] = system: Mus musculus; test: Toxicity in mouse Sarcoma 180 cells allografted CD-1 mouse assessed as change in body weight at 60 mg/kg, ip qd for 6 consecutive days starting 24 hrs post implantation (reference value: +13.5 %); assay type: organism-based; set-up: dose 60 mg/kg, route intraperitoneal; settings: in vivo
[10] = system: Mus musculus; test: Toxicity in mouse Sarcoma 180 cells allografted CD-1 mouse assessed as change in body weight at 80 mg/kg, ip qd for 6 consecutive days starting 24 hrs post implantation (reference value: +13.5 %); assay type: organism-based; set-up: dose 80 mg/kg, route intraperitoneal; settings: in vivo
[11] = system: L1210; test: Antitumor activity against mouse L1210 cells allografted in […] mouse assessed as increase in average survival time at 60 to 100 mg/kg, ip qd for 6 consecutive days starting 24 hrs post implantation relative to control
[12] = system: Sarcoma-180; test: Antitumor activity against mouse Sarcoma 180 cells allografted in CD-1 mouse assessed as increase in average survival time at 80 mg/kg, ip qd for 6 consecutive days starting 24 hrs post implantation measured relative to control

Compound COc1ccc(S(=O)(=O)N/N=C/c2cccc[n+]2[O-])cc1 has a T/C [1] of 234%.

In the case of COc1ccc(S(=O)(=O)N/N=C/c2cccn[n+]2[O-])cc1, the survival at 40 mg/kg [2] is reported as 10%, the survival at 60 mg/kg [3] is reported as 20% and the survival at 80 mg/kg [4] is reported as 0%. For the same compound, the T/C [5] was 231%, the T/C [6] was 218% and the T/C [7] was 193%. The Activity [8] was -1.6%, the Activity [9] was -3.2% and the Activity [10] was -4.3%. The Activity [11] was “inactive”.

For COc1ccc(S(=O)(=O)N/N=C/c2ccnc[n+]2[O-])cc1, the survival at 40 mg/kg [2] was 0%, the survival at 60 mg/kg [3] was 0% and the survival at 80 mg/kg [4] was 0%. For the same compound, the T/C [5] was 96%, the T/C [6] was 100% and the T/C [7] was 94%. For the same compound, the Activity [8] was 20.3%, the Activity [9] was 10.8% and the Activity [10] was 13.9%. For the same compound, the Activity [11] was “inactive” and the Activity [12] was “inactive”.

O=S(=O)(N/N=C/c1cccc[n+]1[O-])c1ccccc1 was tested, and the survival at 40 mg/kg [2] was 20%, the T/C [5] was 235% and the Activity [8] was -2.6%. It also gave a T/C [1] of 126%.

Compound Cc1ccc(S(=O)(=O)N/N=C/c2cccn[n+]2[O-])cc1 has a survival at 40 mg/kg [2] of 10%, a survival at 60 mg/kg [3] of 20% and a survival at 80 mg/kg [4] of 60%. It also gave a T/C [5] of 164%, a T/C [6] of 254% and a T/C [7] of 315%. It also gave an Activity [8] of -0.2%, an Activity [9] of -3.2% and an Activity [10] of -4.9%. The Activity [11] was “inactive”.

Work on O=S(=O)(N/N=C/c1cccn[n+]1[O-])c1ccccc1 yielded a survival at 40 mg/kg [2] of 10%, a survival at 60 mg/kg [3] of 10% and a survival at 80 mg/kg [4] of 40%. For the same compound, the T/C [5] was 194%, the T/C [6] was 230% and the T/C [7] was 274%. The Activity [8] was -2.9%, the Activity [9] was -3.8% and the Activity [10] was -3.5%. The Activity [11] was “inactive”.

With Cc1ccc(S(=O)(=O)N/N=C/c2ccnc[n+]2[O-])cc1 the survival at 40 mg/kg [2] was 0%, the survival at 60 mg/kg [3] was 0% and the survival at 80 mg/kg [4] was 0%. It also gave a T/C [5] of 115%, a T/C [6] of 100% and a T/C [7] of 103%. For the same compound, the Activity [8] was 19.6%, the Activity [9] was 16.5% and the Activity [10] was 15.2%. For the same compound, the Activity [11] was “inactive” and the Activity [12] was “inactive”.

Cc1ccc(S(=O)(=O)N/N=C/c2cccc[n+]2[O-])cc1 gave a T/C [1] of 170%.

Work on O=S(=O)(N/N=C/c1ccnc[n+]1[O-])c1ccccc1 yielded a survival at 40 mg/kg [2] of 0%, a survival at 60 mg/kg [3] of 0% and a survival at 80 mg/kg [4] of 0%. For the same compound, the T/C [5] was 89%, the T/C [6] was 97% and the T/C [7] was 112%. It also gave an Activity [8] of 16.3%, an Activity [9] of 11.2% and an Activity [10] of 9.6%. The Activity [11] was “inactive” and the Activity [12] was “inactive”.

— ChEMBL document CHEMBL3244267, “Antineoplastic properties of arylsulfonylhdrazones of 3-formylpyridazine 2-oxide and 4-formylpyrimidine 3-oxide” (J Med Chem, 1978)
